Published values collected from several papers.
Protocols differ between the studies behind these lines.
BCHE: Cholinesterase (BCHE, Homo sapiens, UniProt P06276)
TPR: Trypanothione reductase (TPR, Trypanosoma cruzi, UniProt P28593)

Compound | target | assay | setting | measurement | value
O=C(Nc1cccc(-c2ccn3c(CC4CC4)nnc3c2C(F)(F)F)c1)c1ccc(S(=O)(=O)F)cc1 | Metabotropic glutamate receptor 3 (GRM3, Homo sapiens, UniProt Q14832) | calcium signal, agonist |  | EC50 | > 50.1 µM
CSCC[C@H](NC(=O)[C@H](CCC(N)=O)NC(=O)[C@H](C)NC(=O)[C@H](CO)NC(=O)[C@@H](N)CO)C(=O)N[C@@H](CC(N)=O)C(=O)N[C@@H](CC(C)C)C(=O)N[C@@H](CC(N)=O)C(=O)N[C@H](C(=O)N[C@@H](Cc1ccccc1)C(=O)N[C@@H](CC(C)C)C(=O)N[C@@H](CC(N)=O)C(=O)O)[C@@H](C)O | 1-deoxy-D-xylulose 5-phosphate reductoisomerase (Escherichia coli K-12, UniProt P45568) | enzyme activity, inhibitor, absorbance | with preincubation | IC50 | 266 µM
CC(C)C[C@H](NC(=O)[C@H](Cc1ccccc1)NC(=O)c1cnccn1)B(O)O | Plasma kallikrein (KLKB1, Homo sapiens, UniProt P03952) | enzyme activity, inhibitor |  | IC50 | 2 µM
[O]=[V]([OH])([OH])[OH] | Tyrosyl-DNA phosphodiesterase 2 (TDP2, Homo sapiens, UniProt O95551) | enzyme activity, inhibitor, absorbance |  | IC50 | 40000 µM
[O-]/[N+](=C\c1ccc2cccc(O)c2n1)Cc1ccccc1 | BCHE | enzyme activity, inhibitor | pH 7 | Ki | 0.0043 µM
C=CCn1c2cc(OC(=O)CCCCN3CCN(Cc4ccccc4C(F)(F)F)CC3)ccc2c2ccnc(C)c21 | BCHE | enzyme activity, inhibitor, Ellman |  | IC50 | 0.357 µM
C[C@H](NC(=O)Cc1ccccc1)C(=O)N[C@H](Cc1c[nH]c2ccccc12)C(=O)NCCc1ccccc1 | Bombesin receptor subtype-3 (Brs3, Mus musculus, UniProt O54798) | calcium signal, agonist, fluorescence |  | EC50 | 0.0333 µM
OC[C@H]1O[C@H]([S-])[C@H](O)[C@@H](O)[C@@H]1O.[Au+] | Tyrosine-protein phosphatase non-receptor type 12 (PTPN12, Homo sapiens, UniProt Q05209) | enzyme activity, inhibitor, fluorescence |  | IC50 | 8 µM
Nc1c2c(nc3ccccc13)CCCC2 | Ribosyldihydronicotinamide dehydrogenase [quinone] (NQO2, Homo sapiens, UniProt P16083) | enzyme activity, inhibitor, absorbance |  | IC50 | 3 µM
Cc1cc(C)c2[nH]c(=O)c(CN(CCO)C(=S)Nc3ccc(N4CCOCC4)cc3)cc2c1 | Beta-glucuronidase (uidA, Escherichia coli, UniProt P05804) | enzyme activity, inhibitor |  | EC50 | 3.1 µM
CCCCc1cc2cc(-n3nc(C)c4c3CC(C)(C)CC4=O)cc(N[C@H]3CC[C@H](O)CC3)c2c(=O)[nH]1 | Heat shock protein HSP 90-beta (HSP90AB1, Homo sapiens, UniProt P08238) | ligand displacement, FP |  | IC50 | 0.186 µM
O=c1c2ccccc2[se]n1-c1ccccc1 | TPR | enzyme activity, inhibitor, absorbance |  | IC50 | 1.36 µM
CC(C)(O)[C@@H](Nc1nc(Cl)nc2c1ncn2[C@H]1[C@H](O)[C@H](O)[C@]2(CO)C[C@H]12)C1CC1 | Muscarinic acetylcholine receptor M5 (CHRM5, Homo sapiens, UniProt P08912) | ligand displacement, radioligand |  | Ki | 2.73 µM
c1ccc(CCCN2CCN(CCOC(c3ccccc3)c3ccccc3)CC2)cc1 | TPR | enzyme activity, inhibitor, absorbance |  | IC50 | 10.9 µM
C/C=C1\NC(=O)[C@@H](NC(=O)[C@@H](NC(=O)C/C(=C/Cl)CC)C(C)C)[C@@H](C)OC(=O)[C@H](C(C)C)NC(=O)[C@H](Cc2ccc(O)cc2)N(C)C(=O)[C@H](Cc2ccccc2)N2C(=O)[C@H](CC[C@H]2O)NC1=O | Proteinase K (PROK, Engyodontium album, UniProt P06873) | enzyme activity, inhibitor, fluorescence |  | IC50 | > 5 µM
